In ChEMBL document CHEMBL4265873, “Design and discovery of silybin analogues as antiproliferative compounds using a ring disjunctive - Based, natural product lead optimization approach” (Eur J Med Chem, 2017):
Calls of active or inactive are those of the source. No cut-off for these calls is given here.

How the values were obtained:
[1] = species: Homo sapiens; test: Inhibition of tubulin alpha in human OV2008 cells assessed as induction of disturbance in cellular microtubule shape and integrity by measuring cell shrinkage and rounding at 2 to 4 uM after overnight incubation by immunofluorescence analysis; assay type: cell-based
[2] = Selectivity index, ratio of IC50 for cytotoxicity in CHO cells incubated for 68 hrs by MTT assay to IC50 for cytotoxicity in human OV2008 cells incubated for 68 hrs by MTT assay; assay type: toxicity, cell-based; details: Chinese hamster (CHO cells), CHO cells versus OV2008 cells, read-out: Ratio IC50
[3] = test system: A2780; test: Induction of apoptosis in human A2780 cells assessed as apoptosis cells level at 2 uM incubated for 12 hrs by Alexa Fluor 488 annexin V and mito-tracker red CMXRos dye staining based flow cytometry (reference value: 0.0%); assay type: functional
Method in brief: (§1)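 Cells in complete medium were treated with 0, 2 or 4 µM for 12 h, then trypsinised. They were stained with MitoTracker Red (4 µL of 10 µM working solution per 1 mL of cells) for 30 min at 37 °C under 5% CO2. Cells were then resuspended in annexin-binding buffer with Alexa Fluor 488 annexin V for 15 min. Flow cytometry emission read at 530 and 585 nm. Two independent experiments, each in triplicate.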

[4] = test system: A2780; test: Induction of morphological changes in human A2780 cells at 1 to 4 uM incubated for 68 hrs; assay type: functional, cell-based
Method in brief: (§2)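 OV2008 and A2780 cells, with CHO alongside, were exposed to 0, 1, 2 or 4 µM for 68 h. Each triplicate treatment was photographed at 20X under an inverted microscope to assess morphology.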

[5] = test system: 2008; test: Induction of cell cycle arrest in human OV2008 cells assessed as cell accumulation at S phase at 4 uM incubated for 12 hrs by propidium iodide staining based flow cytometry (reference value: 5.2%); assay type: functional
Method in brief: (§3)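 OV2008 cells were plated at 1x10^6 cells/well and incubated with 0, 2 or 4 µM for 12 h. Cells were trypsinised, washed and resuspended in ice-cold PBS, then stained with propidium iodide for at least 15 min. Phase distribution was measured by flow cytometry. Means ± SD of three independent experiments in triplicate.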

[6] = test system: 2008; test: Induction of morphological changes in human OV2008 cells at 1 to 4 uM incubated for 68 hrs; assay type: functional, cell-based; method in brief: as §2
[7] = test system: 2008; test: Induction of cell cycle arrest in human OV2008 cells assessed as cell accumulation at G1 phase at 2 uM incubated for 12 hrs by propidium iodide staining based flow cytometry (reference value: 79.1%); assay type: functional; method in brief: as §3
[8] = test system: 2008; test: Induction of cell cycle arrest in human OV2008 cells assessed as cell accumulation at G2 phase at 2 uM incubated for 12 hrs by propidium iodide staining based flow cytometry (reference value: 2.5%); assay type: functional; method in brief: as §3
[9] = test system: 2008; test: Cytotoxicity in human OV2008 cells assessed as reduction in cell viability incubated for 68 hrs by MTT assay; assay type: functional, cell-based; details: Homo sapiens, 2008, 68 h
Method in brief: (§4)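 Cells were trypsinised and seeded at 5x10^3 cells/well. Compound was added at 0, 0.1, 0.3, 1, 3, 10, 30 and 100 µM for 68 h. MTT (4 mg/mL solution) was then added for 4 h, and the formazan was dissolved in DMSO. Absorbance read at 570 nm. IC50 was derived from % survival across the eight concentrations. Mean ± SD of three independent experiments, each in triplicate.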

[10] = test system: 2008; test: Induction of cell cycle arrest in human OV2008 cells assessed as cell accumulation at G2 phase at 4 uM incubated for 12 hrs by propidium iodide staining based flow cytometry (reference value: 2.5%); assay type: functional; method in brief: as §3
[11] = Selectivity index, ratio of IC50 for cytotoxicity in HEK293 cells incubated for 68 hrs by MTT assay to IC50 for cytotoxicity in human A2780 cells incubated for 68 hrs by MTT assay; assay type: toxicity, cell-based; details: HEK293 cells versus A2780 cells, read-out: Ratio IC50
[12] = test system: A2780; test: Induction of apoptosis in human A2780 cells assessed as apoptosis cells level at 4 uM incubated for 12 hrs by Alexa Fluor 488 annexin V and mito-tracker red CMXRos dye staining based flow cytometry (reference value: 0.0%); assay type: functional; method in brief: as §1
[13] = species: Homo sapiens; test: Inhibition of tubulin alpha in human OV2008 cells assessed as induction of disturbance in cellular microtubule shape and integrity by measuring loss in microtubule long spindle shape at 2 to 4 uM after overnight incubation by immunofluorescence analysis; assay type: cell-based
[14] = test system: MDA-MB-231; test: Cytotoxicity in human MDA-MB-231 cells assessed as reduction in cell viability incubated for 68 hrs by MTT assay; assay type: functional, cell-based; details: MDA-MB-231, 68 h; method in brief: as §4
[15] = test system: DU-145; test: Cytotoxicity in human DU145 cells assessed as reduction in cell viability incubated for 68 hrs by MTT assay; assay type: functional, cell-based; details: DU-145, 68 h; method in brief: as §4
[16] = test system: A2780; test: Reduction in mitochondrial potential in human A2780 cells at 2 uM incubated for 12 hrs by Alexa Fluor 488 annexin V and mito-tracker red CMXRos dye staining based flow cytometry; assay type: functional, cell-based; method in brief: as §1
[17] = species: Homo sapiens; test: Inhibition of tubulin alpha in human OV2008 cells assessed as reduction in alpha-tubulin fluorescence at 2 to 4 uM after overnight incubation by immunofluorescence analysis; assay type: cell-based
[18] = test system: 2008; test: Reduction in alpha-tubulin expression human OV2008 cells at 2 to 4 uM measured after overnight incubation by Western blot analysis; assay type: functional, cell-based
[19] = test system: A2780; test: Cytotoxicity in human A2780 cells assessed as reduction in cell viability incubated for 68 hrs by MTT assay; assay type: functional, cell-based; details: A2780, 68 h; method in brief: as §4
[20] = test system: A2780; test: Potency index, ratio of IC50 for silybin to IC50 for test compound for cytotoxicity in human A2780 cells assessed as reduction in cell viability incubated for 68 hrs by MTT assay; assay type: functional
[21] = test system: ZR-75-1; test: Cytotoxicity in human ZR-75-1 cells assessed as reduction in cell viability incubated for 68 hrs by MTT assay; assay type: functional, cell-based; details: ZR-75-1, 68 h; method in brief: as §4
[22] = Cytotoxicity in human CRL1459 cells assessed as reduction in cell viability incubated for 68 hrs by MTT assay; assay type: cell-based; method in brief: as §4
[23] = Selectivity index, ratio of IC50 for cytotoxicity in CHO cells incubated for 68 hrs by MTT assay to IC50 for cytotoxicity in human A2780 cells incubated for 68 hrs by MTT assay; assay type: toxicity, cell-based; details: Chinese hamster (CHO cells), CHO cells versus A2780 cells, read-out: Ratio IC50
[24] = test system: A2780; test: Inhibition of cell proliferation of human A2780 cells at 1 to 8 uM incubated for 10 to 50 hrs; assay type: functional, cell-based
Method in brief: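 OV2008 or A2780 cells were seeded at low density (1x10^3 cells/well) and given 0, 2, 4 or 8 µM. Live-cell images were taken every 2 h for up to 48 h. Confluence at each time point was quantified with a confluence mask and plotted as timeline curves. Means ± SD of three independent experiments.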

[25] = test system: 2008; test: Potency index, ratio of IC50 for silybin to IC50 for test compound for cytotoxicity in human OV2008 cells assessed as reduction in cell viability incubated for 68 hrs by MTT assay; assay type: functional
[26] = test system: MCF7; test: Cytotoxicity in human MCF7 cells assessed as reduction in cell viability incubated for 68 hrs by MTT assay; assay type: functional, cell-based; details: MCF7, 68 h; method in brief: as §4
[27] = test system: 2008; test: Induction of cell cycle arrest in human OV2008 cells assessed as cell accumulation at subG1 phase at 2 uM incubated for 12 hrs by propidium iodide staining based flow cytometry (reference value: 11.3%); assay type: functional; method in brief: as §3
[28] = test system: 2008; test: Induction of cell cycle arrest in human OV2008 cells assessed as cell accumulation at G1 phase at 4 uM incubated for 12 hrs by propidium iodide staining based flow cytometry (reference value: 79.1%); assay type: functional; method in brief: as §3

For `O=C(/C=C/c1cccc(OCc2ccccc2)c1)c1ccc(O)cc1`, the inhibition [1] was “Active”, the selectivity ratio at 68 h [2] was 6 to 30 and the Activity [3] was 37.3%. The Activity [4] was “Active”, the Activity [5] was 5.2% and the Activity [6] was “Active”. For the same molecule, the Activity [7] was 58.4%, the Activity [8] was 2.7% and the IC50 [9] was 800 nM. The Activity [10] was 1.9%, the selectivity ratio at 68 h [11] was 6 to 30 and the Activity [12] was 38%. The inhibition [13] was “Active”, the IC50 [14] was 2900 nM and the IC50 [15] was 6300 nM. For the same molecule, the Activity [16] was “Active”, the inhibition [17] was “Active” and the Activity [18] was “Active”. For the same molecule, the IC50 [19] was 1000 nM, the “Ratio IC50” value [20] was 30 - 200 and the IC50 [21] was 4900 nM. For the same molecule, the IC50 [22] was 8500 nM, the selectivity ratio at 68 h [23] was 6 to 30 and the inhibition [24] was “Active”. The “Ratio IC50” value [25] was 30 - 200, the IC50 [26] was 2800 nM and the Activity [27] was 25.5%. It also gave an Activity [28] of 45.3%.
